Assay results reported in ChEMBL document CHEMBL1212913, “Quinazolin-4-one derivatives: A novel class of noncompetitive NR2C/D subunit-selective N-methyl-D-aspartate receptor antagonists” (J Med Chem, 2010).

How the values were obtained:
[1] = biological target: Glutamate NMDA receptor; Grin1/Grin2c (Rattus norvegicus, UniProt P35439+Q00961); assay: Antagonist activity at rat recombinant NR1-NR2C receptor expressed in Xenopus oocytes at holding potential of -40mV by two-electrode voltage-clamp electrophysiology; type: functional, cell-based, Oocyte
Method in brief: (§1)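 Oocytes expressing rat NR1-1a with NR2A, NR2B, NR2C or NR2D, clamped at −40 mV in Ba2+/HEPES recording solution pH 7.4, 23°C. Current evoked by 100 μM glutamate plus 30 μM glycine. Final DMSO 0.05-0.5%, 5-7 inhibitor concentrations, ≥4 oocytes each. IC50 from Hill fit of normalized mean composite data. […] Some NR2A oocytes given BAPTA-AM or K-BAPTA.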

[2] = biological target: Glutamate NMDA receptor; Grin1/Grin2b (Rattus norvegicus, UniProt P35439+Q00960); assay: Antagonist activity at rat recombinant NR1-NR2B receptor expressed in Xenopus oocytes at holding potential of -40mV by two-electrode voltage-clamp electrophysiology; type: functional, cell-based, Oocyte; conditions: read-out: IC50; method in brief: as §1
[3] = species: Rattus norvegicus; assay: Selectivity ratio of IC50 for rat recombinant GLuR1 to IC50 for rat recombinant NR1-NR2D receptor
Method in brief: (§2)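 Ratio of fitted IC50 values, either NR2A/NR2D or GluR1/NR2D, from two-electrode voltage-clamp Hill fits in oocytes. Where noted, calculated from IC50 values rounded to the nearest μM.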

[4] = biological target: Ionotropic glutamate receptor NMDA 1/2D (Rattus norvegicus, UniProt P35439+Q62645); assay: Antagonist activity at rat recombinant NR1-NR2D receptor expressed in Xenopus oocytes at holding potential of -40mV by two-electrode voltage-clamp electrophysiology; type: functional, cell-based, Oocyte
Method in brief: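 Oocytes expressing rat NR1-1a with NR2A, NR2B, NR2C or NR2D, clamped at −40 mV in Ba2+/HEPES recording solution pH 7.4, 23°C. Current evoked by 100 μM glutamate plus 30 μM glycine. Final DMSO 0.05-0.5%, 5-7 inhibitor concentrations, ≥4 oocytes each. IC50 from Hill fit of normalized mean composite data. Some NR2A oocytes given BAPTA-AM or K-BAPTA.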

[5] = species: Rattus norvegicus; assay: Selectivity ratio of IC50 for rat recombinant NR1-NR2A receptor to IC50 for rat recombinant NR1-NR2D receptor; method in brief: as §2
[6] = biological target: Glutamate receptor 1 (Rattus norvegicus, UniProt P19490); assay: Antagonist activity at rat recombinant GLuR1 expressed in Xenopus oocytes assessed as inhibition of glutamate-induced current by two-electrode voltage-clamp electrophysiology; type: functional, cell-based, Oocyte
Method in brief: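 Two-electrode voltage clamp at −40 mV on Xenopus oocytes expressing rat GluR1, perfused with 90 NaCl, 1.0 KCl, 0.5 BaCl2, 0.005 EDTA, 10 HEPES (mM), pH 7.4, 23°C; activated by 100 μM glutamate. From 20 mM DMSO stocks, 5-7 concentrations, ≥4 oocytes each. Hill fit to mean composite curves normalized to control, minimum usually fixed at 0. Response >75% at 100 μM reported as >300 μM.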

[7] = biological target: Glutamate NMDA receptor; Grin1/Grin2a (Rattus norvegicus, UniProt P35439+Q00959); assay: Antagonist activity at rat recombinant NR1-NR2A receptor expressed in Xenopus oocytes at holding potential of -40mV by two-electrode voltage-clamp electrophysiology; type: functional, cell-based, Oocyte; conditions: read-out: IC50; method in brief: as §1
Glutamate NMDA receptor; Grin1/Grin2a, sequence (Q00959 whole entry, other chains not shown): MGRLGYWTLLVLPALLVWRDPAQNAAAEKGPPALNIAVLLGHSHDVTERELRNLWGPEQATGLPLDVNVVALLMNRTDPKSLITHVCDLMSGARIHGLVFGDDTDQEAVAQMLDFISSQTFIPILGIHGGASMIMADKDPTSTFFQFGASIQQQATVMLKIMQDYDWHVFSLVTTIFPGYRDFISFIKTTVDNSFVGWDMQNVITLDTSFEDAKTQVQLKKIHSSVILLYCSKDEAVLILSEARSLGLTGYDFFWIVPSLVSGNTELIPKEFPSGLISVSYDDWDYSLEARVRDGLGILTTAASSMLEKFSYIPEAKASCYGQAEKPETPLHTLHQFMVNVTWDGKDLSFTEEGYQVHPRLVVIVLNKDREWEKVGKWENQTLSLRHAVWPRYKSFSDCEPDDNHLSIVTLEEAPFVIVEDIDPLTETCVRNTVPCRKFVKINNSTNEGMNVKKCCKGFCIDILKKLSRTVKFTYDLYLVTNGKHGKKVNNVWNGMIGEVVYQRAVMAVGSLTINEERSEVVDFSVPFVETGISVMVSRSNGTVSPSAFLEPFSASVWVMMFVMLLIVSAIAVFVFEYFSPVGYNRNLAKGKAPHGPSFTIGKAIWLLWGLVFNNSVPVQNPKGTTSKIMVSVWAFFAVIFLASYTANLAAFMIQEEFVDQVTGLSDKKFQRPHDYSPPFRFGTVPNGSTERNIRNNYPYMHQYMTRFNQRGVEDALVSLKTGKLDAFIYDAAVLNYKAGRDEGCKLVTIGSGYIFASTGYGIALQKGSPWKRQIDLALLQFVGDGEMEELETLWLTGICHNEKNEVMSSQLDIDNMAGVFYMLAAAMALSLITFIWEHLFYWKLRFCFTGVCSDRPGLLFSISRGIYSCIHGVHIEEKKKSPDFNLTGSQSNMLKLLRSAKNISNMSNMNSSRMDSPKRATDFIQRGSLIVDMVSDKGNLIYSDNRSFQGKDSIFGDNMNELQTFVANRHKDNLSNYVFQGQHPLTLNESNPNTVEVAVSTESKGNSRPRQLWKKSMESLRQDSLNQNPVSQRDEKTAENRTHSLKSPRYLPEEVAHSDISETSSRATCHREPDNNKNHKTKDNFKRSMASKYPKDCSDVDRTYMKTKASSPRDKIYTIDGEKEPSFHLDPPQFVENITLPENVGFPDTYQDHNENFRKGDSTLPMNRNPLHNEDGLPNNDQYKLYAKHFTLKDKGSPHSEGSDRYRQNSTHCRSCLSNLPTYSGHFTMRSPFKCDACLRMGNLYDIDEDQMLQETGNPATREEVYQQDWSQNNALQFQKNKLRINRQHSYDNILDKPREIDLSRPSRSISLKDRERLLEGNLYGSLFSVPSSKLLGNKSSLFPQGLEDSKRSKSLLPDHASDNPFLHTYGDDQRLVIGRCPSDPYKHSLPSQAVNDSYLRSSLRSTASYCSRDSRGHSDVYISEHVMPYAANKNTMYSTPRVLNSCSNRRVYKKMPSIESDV

Glutamate receptor 1, sequence (P19490 whole entry, the tested form may be a part): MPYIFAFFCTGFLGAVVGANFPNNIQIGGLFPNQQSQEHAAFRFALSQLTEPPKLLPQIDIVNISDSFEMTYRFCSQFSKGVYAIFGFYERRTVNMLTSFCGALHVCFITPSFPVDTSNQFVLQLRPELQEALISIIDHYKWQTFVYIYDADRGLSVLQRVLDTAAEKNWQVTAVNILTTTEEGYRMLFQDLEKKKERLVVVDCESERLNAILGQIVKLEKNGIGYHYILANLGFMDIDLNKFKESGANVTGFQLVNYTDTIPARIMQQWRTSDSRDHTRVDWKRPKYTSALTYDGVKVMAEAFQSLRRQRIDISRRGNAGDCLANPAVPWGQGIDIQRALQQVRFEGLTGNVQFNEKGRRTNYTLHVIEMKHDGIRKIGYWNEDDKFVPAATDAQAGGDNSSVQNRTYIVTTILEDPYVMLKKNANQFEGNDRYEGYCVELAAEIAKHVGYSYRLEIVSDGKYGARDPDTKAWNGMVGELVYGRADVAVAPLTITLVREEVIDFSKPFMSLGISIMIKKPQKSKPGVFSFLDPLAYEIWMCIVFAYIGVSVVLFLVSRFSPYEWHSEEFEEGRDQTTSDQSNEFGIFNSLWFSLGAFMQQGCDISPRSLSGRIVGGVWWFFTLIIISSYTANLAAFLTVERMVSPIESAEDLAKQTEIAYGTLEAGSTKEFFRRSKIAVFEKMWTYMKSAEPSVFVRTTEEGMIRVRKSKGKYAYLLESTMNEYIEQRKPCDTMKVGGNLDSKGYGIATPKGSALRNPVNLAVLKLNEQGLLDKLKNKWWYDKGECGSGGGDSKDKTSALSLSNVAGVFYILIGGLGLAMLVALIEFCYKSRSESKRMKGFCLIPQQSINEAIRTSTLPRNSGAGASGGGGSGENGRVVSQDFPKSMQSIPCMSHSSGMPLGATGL
Glutamate NMDA receptor; Grin1/Grin2b, sequence (Q00960 whole entry, other chains not shown): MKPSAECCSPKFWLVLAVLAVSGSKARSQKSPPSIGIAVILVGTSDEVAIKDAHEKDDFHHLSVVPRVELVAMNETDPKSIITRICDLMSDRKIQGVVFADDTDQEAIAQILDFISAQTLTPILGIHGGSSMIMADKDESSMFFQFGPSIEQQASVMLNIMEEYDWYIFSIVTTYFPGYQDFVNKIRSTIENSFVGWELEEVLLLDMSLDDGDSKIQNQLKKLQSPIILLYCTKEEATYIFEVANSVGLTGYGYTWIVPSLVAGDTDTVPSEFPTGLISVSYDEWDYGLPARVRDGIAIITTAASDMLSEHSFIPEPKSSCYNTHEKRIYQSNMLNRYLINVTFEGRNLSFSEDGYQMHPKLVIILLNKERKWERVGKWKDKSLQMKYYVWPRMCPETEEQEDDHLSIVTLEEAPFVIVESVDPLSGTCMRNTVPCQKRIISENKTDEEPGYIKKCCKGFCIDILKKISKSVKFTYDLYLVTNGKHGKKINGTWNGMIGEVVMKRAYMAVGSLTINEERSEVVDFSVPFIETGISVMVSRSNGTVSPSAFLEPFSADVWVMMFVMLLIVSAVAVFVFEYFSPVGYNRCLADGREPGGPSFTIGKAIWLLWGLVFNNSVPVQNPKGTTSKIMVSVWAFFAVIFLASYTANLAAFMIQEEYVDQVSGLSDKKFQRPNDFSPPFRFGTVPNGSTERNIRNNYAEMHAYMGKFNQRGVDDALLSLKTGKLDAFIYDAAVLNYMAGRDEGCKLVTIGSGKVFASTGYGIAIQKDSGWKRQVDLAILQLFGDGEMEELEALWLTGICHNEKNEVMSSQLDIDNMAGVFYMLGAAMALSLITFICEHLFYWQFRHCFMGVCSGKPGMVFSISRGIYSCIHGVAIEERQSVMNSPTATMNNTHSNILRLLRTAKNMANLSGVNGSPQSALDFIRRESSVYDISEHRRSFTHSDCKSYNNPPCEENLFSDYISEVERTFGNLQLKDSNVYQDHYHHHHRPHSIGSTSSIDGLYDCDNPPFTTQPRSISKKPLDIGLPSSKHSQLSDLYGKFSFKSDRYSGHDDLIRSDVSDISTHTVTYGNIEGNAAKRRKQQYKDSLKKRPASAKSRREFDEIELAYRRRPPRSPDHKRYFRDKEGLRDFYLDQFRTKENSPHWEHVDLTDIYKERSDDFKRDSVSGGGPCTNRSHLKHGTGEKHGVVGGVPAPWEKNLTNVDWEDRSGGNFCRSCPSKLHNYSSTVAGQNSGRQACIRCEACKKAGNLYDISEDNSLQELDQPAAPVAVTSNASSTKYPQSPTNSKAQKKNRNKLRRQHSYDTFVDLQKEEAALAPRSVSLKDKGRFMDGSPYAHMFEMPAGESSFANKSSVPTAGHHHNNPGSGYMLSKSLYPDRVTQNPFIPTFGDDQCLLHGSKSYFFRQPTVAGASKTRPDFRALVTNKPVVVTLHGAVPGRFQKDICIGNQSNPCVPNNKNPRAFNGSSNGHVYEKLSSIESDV
Glutamate NMDA receptor; Grin1/Grin2c, sequence (Q00961 whole entry, other chains not shown): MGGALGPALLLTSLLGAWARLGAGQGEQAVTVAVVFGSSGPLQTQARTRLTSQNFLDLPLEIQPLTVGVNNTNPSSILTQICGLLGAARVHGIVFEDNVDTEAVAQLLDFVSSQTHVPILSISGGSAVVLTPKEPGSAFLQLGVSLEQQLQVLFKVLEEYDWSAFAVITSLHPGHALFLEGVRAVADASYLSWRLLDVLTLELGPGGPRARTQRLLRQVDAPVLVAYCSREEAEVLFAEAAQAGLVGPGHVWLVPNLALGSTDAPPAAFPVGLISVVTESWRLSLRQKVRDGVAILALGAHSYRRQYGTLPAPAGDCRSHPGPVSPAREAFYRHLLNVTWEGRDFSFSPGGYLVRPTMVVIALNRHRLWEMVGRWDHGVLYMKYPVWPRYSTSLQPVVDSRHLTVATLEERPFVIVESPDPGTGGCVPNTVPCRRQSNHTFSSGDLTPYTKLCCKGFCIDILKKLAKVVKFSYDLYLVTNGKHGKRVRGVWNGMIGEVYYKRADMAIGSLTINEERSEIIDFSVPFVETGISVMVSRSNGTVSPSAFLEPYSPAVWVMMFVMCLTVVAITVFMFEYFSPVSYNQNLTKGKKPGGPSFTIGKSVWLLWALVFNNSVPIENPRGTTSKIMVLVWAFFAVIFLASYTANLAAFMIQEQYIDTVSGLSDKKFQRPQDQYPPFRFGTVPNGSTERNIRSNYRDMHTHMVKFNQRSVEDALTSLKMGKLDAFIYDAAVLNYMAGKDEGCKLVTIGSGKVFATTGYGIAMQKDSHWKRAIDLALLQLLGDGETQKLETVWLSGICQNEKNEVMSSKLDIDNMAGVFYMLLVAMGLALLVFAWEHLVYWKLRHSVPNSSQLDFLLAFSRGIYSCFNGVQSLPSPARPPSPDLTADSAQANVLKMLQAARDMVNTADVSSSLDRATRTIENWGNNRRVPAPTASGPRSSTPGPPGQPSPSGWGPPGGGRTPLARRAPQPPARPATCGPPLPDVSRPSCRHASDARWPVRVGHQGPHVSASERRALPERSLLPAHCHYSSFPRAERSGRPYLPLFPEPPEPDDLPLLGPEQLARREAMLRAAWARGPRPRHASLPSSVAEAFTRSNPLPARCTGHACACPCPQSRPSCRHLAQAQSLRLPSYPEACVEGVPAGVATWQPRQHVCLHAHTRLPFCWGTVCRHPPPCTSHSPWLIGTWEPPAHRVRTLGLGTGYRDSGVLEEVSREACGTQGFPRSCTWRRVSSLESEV

Row | SMILES | IC50 [1] [µM] | IC50 [2] [µM] | Ratio IC50 [3] | IC50 [4] [µM] | Ratio IC50 [5] | IC50 [6] [µM] | IC50 [7] [µM]
1 | O=C(O)c1ccc(-n2c(/C=C/c3cccc([N+](=O)[O-])c3)nc3cc(Cl)ccc3c2=O)cc1 | 16 | 52 | 3 | 15 | 2 | 41 | 32
2 | O=C(O)c1cccc(-n2c(/C=C/c3cccnc3)nc3ccc(I)cc3c2=O)c1 | 7 | 49 | 16 | 4 | 11 | 64 | 45
3 | O=C(O)c1ccc(-n2c(/C=C/c3ccc(OC(F)F)cc3)nc3ccccc3c2=O)cc1 | 33 | 89 | 9 | 22 | 3 | 208 | 73
4 | O=C(O)c1ccc(-n2c(/C=C/c3cccc([N+](=O)[O-])c3)nc3c(Cl)cc(Cl)cc3c2=O)cc1 | 16 | 109 | 30 | 10 | 22 | > 300 | 224
5 | O=C(O)c1ccc(-n2c(/C=C/c3ccc(N4CCOCC4)cc3)nc3ccccc3c2=O)cc1 | 284 | 122 | 1 | 171 | 1 | > 300 | > 300
6 | O=C(O)c1ccc(-n2c(/C=C/c3cccc([N+](=O)[O-])c3)nc3ccc(O)cc3c2=O)cc1 | 43 | > 300 | 10 | 10 | 24 | 96 | 237
7 | CN(C)c1ccc(/C=C/c2nc3ccccc3c(=O)n2-c2ccc(C(=O)O)cc2)cc1 | 63 | > 300 | > 5 | 53 | > 5 | > 300 | > 300
8 | O=C(O)c1ccc(-n2c(/C=C/c3cccc([N+](=O)[O-])c3)nc3cc4c(cc3c2=O)OCCO4)cc1 | 281 | > 300 | 1 | 213 | 1 | > 300 | –
9 | COC(=O)c1ccc(-n2c(/C=C/c3cccc([N+](=O)[O-])c3)nc3ccc(OC)cc3c2=O)cc1 | 39 | 46 | 4 | 38 | 6 | 138 | 218
10 | COc1ccc2nc(/C=C/c3cccc([N+](=O)[O-])c3)n(-c3ccc(C(=O)O)cc3)c(=O)c2c1 | 6 | > 300 | > 100 | 3 | 76 | > 300 | 229
11 | CC(C)c1ccc2nc(/C=C/c3cccc([N+](=O)[O-])c3)n(-c3ccc(C(=O)O)cc3)c(=O)c2c1 | 6 | 98 | 29 | 7 | 14 | 200 | 101
12 | O=C(O)c1ccc(-n2c(/C=C/c3cccc([N+](=O)[O-])c3)nc3ccc(-c4cccs4)cc3c2=O)cc1 | 5 | 129 | 93 | 3 | 52 | 280 | 157
13 | O=C(O)c1ccc(-n2c(/C=C/c3ccccc3)nc3ccc(I)cc3c2=O)cc1 | 13 | 66 | 6 | 4 | 13 | 23 | 53
14 | COc1ccccc1-n1c(/C=C/c2cccnc2)nc2ccc(I)cc2c1=O | 3 | 30 | 66 | 3 | 10 | 199 | 31
15 | CSc1ccc(/C=C/c2nc3ccccc3c(=O)n2-c2ccc(C(=O)O)cc2)cc1 | 42 | 79 | 11 | 22 | 10 | 244 | 211
16 | O=c1c2cc(I)ccc2nc(/C=C/c2cccnc2)n1-c1ccccc1 | > 300 | > 300 | 3 | 108 | 1 | > 300 | 132
17 | O=C(O)c1ccc(-n2c(/C=C/c3cccc4ccccc34)nc3ccccc3c2=O)cc1 | 22 | 68 | 14 | 6 | 4 | 82 | 25
18 | COc1cccc(-n2c(/C=C/c3cccnc3)nc3ccc(I)cc3c2=O)c1 | > 300 | > 300 | 1 | – | 1 | > 300 | > 300
19 | O=C(O)c1ccc(-n2c(/C=C/c3ccccc3O)nc3ccccc3c2=O)cc1 | – | 18 | 2 | 18 | 1 | 36 | 20

Now from value to compound:

Row | IC50 [1] [µM] | IC50 [2] [µM] | Ratio IC50 [3] | IC50 [4] [µM] | Ratio IC50 [5] | IC50 [6] [µM] | IC50 [7] [µM] | SMILES
20 | 6 | 31 | 15 | 4 | 7 | 61 | 26 | O=C(O)c1ccc(-n2c(/C=C/c3cccnc3)nc3ccc(I)cc3c2=O)cc1
21 | 2 | 13 | 8 | 1 | 17 | 8 | 17 | O=C(O)c1ccc(-n2c(/C=C/c3cccc([N+](=O)[O-])c3)nc3ccc(Br)cc3c2=O)cc1
22 | 2 | 5 | 2 | 2 | 6 | 4 | 11 | O=C(O)c1ccc(-n2c(/C=C/c3cccc([N+](=O)[O-])c3)nc3cc4ccccc4cc3c2=O)cc1
23 | 2 | 3 | 3 | 2 | 6 | 5 | 11 | O=C(O)c1ccc(-n2c(/C=C/c3cccc([N+](=O)[O-])c3)nc3ccc(-c4ccccc4)cc3c2=O)cc1
24 | 2 | 11 | 21 | 1 | 8 | 21 | 8 | O=C(O)c1cccc(-n2c(/C=C/c3cccc([N+](=O)[O-])c3)nc3ccc(I)cc3c2=O)c1
25 | 15 | 39 | 7 | 6 | 13 | 41 | 80 | COC(=O)c1cccc(/C=C/c2nc3ccc(OC)cc3c(=O)n2-c2ccc(C(=O)O)cc2)c1
26 | 1 | 6 | 52 | 0.6 | 18 | 31 | 18 | O=C(O)c1ccc(-n2c(/C=C/c3cccc([N+](=O)[O-])c3)nc3ccc(I)cc3c2=O)cc1
27 | 5 | 15 | 14 | 2 | 6 | 27 | 12 | Cc1ccc2nc(/C=C/c3cccc([N+](=O)[O-])c3)n(-c3ccc(C(=O)O)cc3)c(=O)c2c1
28 | 4 | 30 | 33 | 4 | 5 | 131 | 19 | O=C(O)c1ccc(-n2c(/C=C/c3cccc([N+](=O)[O-])c3)nc3ccc(/C=C/c4ccccc4)cc3c2=O)cc1
29 | 20 | 36 | 9 | 11 | 6 | 103 | 63 | COc1ccc2cc(/C=C/c3nc4ccccc4c(=O)n3-c3ccc(C(=O)O)cc3)ccc2c1
30 | – | 33 | 1 | 7 | 5 | 7 | 36 | O=C(O)c1ccc(-n2c(/C=C/c3cccc([N+](=O)[O-])c3)nc3ccc(F)cc3c2=O)cc1
31 | – | 36 | 3 | 9 | 3 | 27 | 24 | COc1cccc(/C=C/c2nc3ccccc3c(=O)n2-c2ccc(C(=O)O)cc2)c1
